High-throughput results as filed in PubChem BioAssay.
KCNK3 inh = human KCNK3 channel inhibition, primary screen; CHO-KCNK3 thallium flux, FluxOR fluorescence; active compounds read low; B-score at 10 µM; 340,000 compounds, 0.84% hits;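 active = B-score under library mean minus 4 SD, starting fluorescence ratio at most library mean plus 5 SD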;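 also: more negative B-score means stronger inhibition of thallium flux through KCNK3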
hERG protect = shields human hERG channel from block by proarrhythmic agents; CHO-hERG, FluxOR thallium flux, dofetilide IC70 present; activation (rescue from dofetilide block), less the hit threshold, % at 10 µM; 310,000 compounds, 0.51% hits;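 active = activation above the mean of controls blocked by dofetilide plus 5 SD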;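 also: thallium influx through hERG after potassium depolarization seen as dye fluorescence rise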
KCNQ1 act = human KCNQ1 channel potentiation or activation | AID 2648 | B-score at 10 µM | 310,000 compounds, 0.35% hits | P51787 | CHO-K1 KCNQ1, thallium flux FluxOR fluorescence; active compounds read high;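 active = fluorescence ratio B-score, a plate-corrected score, at least three library SD, with initial intensity B-score within 5 SD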
Target sequence (P51787 whole entry, looked up): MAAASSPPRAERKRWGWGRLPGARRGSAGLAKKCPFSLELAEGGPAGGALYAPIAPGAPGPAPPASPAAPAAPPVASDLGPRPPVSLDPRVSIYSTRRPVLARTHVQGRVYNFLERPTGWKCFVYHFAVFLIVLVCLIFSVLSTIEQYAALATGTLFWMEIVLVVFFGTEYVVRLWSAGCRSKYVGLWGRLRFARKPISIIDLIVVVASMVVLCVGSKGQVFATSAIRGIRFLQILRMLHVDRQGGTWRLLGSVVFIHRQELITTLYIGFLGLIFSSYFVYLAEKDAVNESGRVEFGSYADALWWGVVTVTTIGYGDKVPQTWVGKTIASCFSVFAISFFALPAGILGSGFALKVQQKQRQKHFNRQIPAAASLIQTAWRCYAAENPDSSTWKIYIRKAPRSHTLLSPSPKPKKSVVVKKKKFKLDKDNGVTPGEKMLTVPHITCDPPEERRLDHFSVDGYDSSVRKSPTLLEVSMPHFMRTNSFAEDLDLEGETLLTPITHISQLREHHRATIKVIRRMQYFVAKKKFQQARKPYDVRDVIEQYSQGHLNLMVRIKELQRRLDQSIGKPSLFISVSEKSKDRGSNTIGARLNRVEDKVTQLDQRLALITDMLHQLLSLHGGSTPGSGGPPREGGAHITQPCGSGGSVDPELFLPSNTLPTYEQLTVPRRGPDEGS
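assay system = CHO-K1 cells stably expressing KCNQ1 | medium = assay buffer, equal DMSO in all wells | timing = 37 °C overnight plating, 90-min dark dye load, 20-min compound pretreatment | measured by = kinetic FluxOR thallium fluorescence, 10-s 1-Hz baseline, 110-s post-stimulus read | measure = fluorescence change relative to baseline, converted to B score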
KCNQ1 block = inhibitors of human KCNQ1 potassium channel; B-score at 10 µM; 310,000 compounds, 1.3% hits; P51787; CHO-K1 KCNQ1, FluxOR thallium flux fluorescence; active compounds read high;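 active = compounds whose thallium flux B-score, printed positive for inhibition, exceeds three library SD while starting fluorescence stays within three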;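 also: channel opened by potassium depolarization with thallium stimulus after 20 min compound exposure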
Kir21 block = inhibitors of mouse Kir2.1 inward-rectifier potassium channel | AID 1672 | HEK293-Kir2.1, FluxOR thallium flux fluorescence; active compounds read low | 310,000 compounds, 0.85% hits | P35561 | B-score at 10 µM;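 active = fluorescence ratio B-score at or below minus 3 SD of library scores, with starting-brightness B-score within 2 SD, cut at about -4.2 in these data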;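 also: channel flux triggered by added potassium and thallium sulfate stimulus; B-score of peak minus minimum fluorescence over baseline after thallium stimulus; more negative B-score means stronger Kir2.1 block with less thallium influx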
KCNK9 inh = blocks the human KCNK9 two-pore domain potassium channel. 310,000 compounds, 1.2% hits. HEK293 KCNK9, FluxOR thallium flux fluorescence; active compounds read low. Q9NPC2. B-score at 10 µM. AID 488922;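 active = ratio B-score over 3 SD below the library mean, with starting fluorescence within 5 SD of its mean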;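 also: negative B-score means less thallium flux so channel inhibition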
KCNK9 inh conf = confirmation of human KCNK9 potassium channel inhibitors. 4,900 compounds, 43% hits. shares compounds with KCNK9 inh. HEK293 KCNK9 cells, FluxOR thallium flux fluorescence. inhibition, % at 10 µM;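 active = thallium signal inhibited by more than 5 SD of the compound-free buffer control wells, on both duplicate plates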;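 also: 0% = assay buffer control wells without compound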
Kir21 sel = tests whether KCNK9 modulators also affect mouse Kir2.1; shares compounds with KCNK9 inh; 4,900 compounds, 4% hits; inhibition, % at 10 µM; Kir2.1 cells, FluxOR thallium flux fluorescence;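 active = thallium signal drop more than 5 SD beyond the mean of the no-compound control wells, seen in both duplicate plates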;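 also: signal is fluorescence rise after thallium addition divided by baseline fluorescence; plate controls were assay buffer only for no effect and full block by chlorpromazine control for full effect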
HEK293 Tl ctr = second counter-screen for KCNK9 modulators: effect in non-induced cells; inhibition, % at 10 µM; 4,900 compounds, 40% hits; AID 492997; shares compounds with KCNK9 inh; non-induced KCNK9-HEK293, FluxOR thallium flux;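 active = thallium signal drop beyond 5 SD of the untreated control mean, on both duplicate plates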;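 also: plate controls were buffer only IC0 wells for no effect and SID17386958 at its maximal inhibitory level for full effect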
Numbers without * were called inactive; i = inactive; . = not tested or not shown. Compounds with a hit are over-represented: about 3.7% of the library has one in this group of screens.

SMILES	KCNK3 inh	hERG protect	KCNQ1 act	KCNQ1 block	Kir21 block	KCNK9 inh	KCNK9 inh conf	Kir21 sel	HEK293 Tl ctr
O=C(NCc1ccc(F)cc1)c1cc2c(cc1Cl)N1CCCCCC1=NS2(=O)=O	i	.	.	.	.	.	.	.	.
CCN(CC(=O)Nc1cc(Cl)ccc1C)C(=O)CCS(=O)(=O)c1ccc(Cl)cc1	i	-13.4	i	i	1.2	i	.	.	.
CC1Cc2ccccc2N1C(=O)CN(C)CC(=O)Nc1ccc(F)cc1 (stereo unspecified)	i	.	.	.	.	.	.	.	.
CN(c1ccc(C(=O)COC(=O)C2CC2)cc1)S(C)(=O)=O	i	.	.	.	.	.	.	.	.
NC(CCCCCP(=O)(c1ccccc1)c1ccccc1)C(=O)O (stereo unspecified)	.	-2.9	i	i	1.12	i	.	.	.
O=C(Cc1c(F)cccc1Cl)Nc1nc2ccccc2s1	i	-6.5	i	i	-0.82	-13.3*	i	i	49.5%*
CCOC(=O)C1=CN(Cc2ccc(OC)cc2)C=C(C(=O)OCC)C1c1cccs1	i	-2.0	i	i	-1.33	-18.6*	72.5%*	i	41.0%*
COC(=O)c1sccc1NC(=O)c1ccccc1C(=O)O	i	-8.1	i	i	-0.1	i	.	.	.
O=C(c1cccc(C(F)(F)F)c1)N1CCc2c([nH]c3ccccc23)C1C(F)(F)F (stereo unspecified)	i	-4.4	i	i	-0.6	i	.	.	.
Cc1cc(C)nc(SCc2nnc(SCc3ccccc3Cl)o2)n1	i	-12.1	i	i	-2.01	-8.45*	47.0%*	i	i
Cc1c(NC(=O)C(C)Oc2ccc(Br)cc2Cl)c(=O)n(-c2ccccc2)n1C (stereo unspecified)	i	-7.6	i	i	0.42	i	.	.	.
Cc1cc(C)c2c(=O)[nH][nH]c2n1	i	.	.	.	.	.	.	.	.
COc1ccc(-c2nc(-c3ccc4c(c3)OCO4)[nH]c2-c2ccc(OC)cc2)cc1	i	-4.7	i	i	0.68	-9.18*	65.0%*	i	i
CCSc1nc(N2CCCCC2)c2c(c1C#N)CCCC2	i	-12.5	i	i	0.11	-12.5*	57.0%*	i	45.5%*
Cc1ccc(S(=O)(=O)N(C)C)cc1-n1c(SCC(=O)Nc2ccc(F)c(F)c2F)nc2ccccc2c1=O	i	-2.6	i	i	0.06	-13.7*	64.0%*	i	40.0%*
CCOC(=O)Cn1c(S(=O)(=O)Cc2cccc(F)c2)nc(-c2ccccc2)c1-c1ccccc1	i	-6.6	i	i	0.39	-11*	49.5%*	i	30.0%*
CCOc1ccc(Nc2nc(Cc3nnc(SCC(=O)c4ccc(C)c(C)c4)o3)cs2)cc1	i	-6.1	i	i	-0.01	i	i	i	i
CCN1CCN(CCOCCOc2ccccc2)CC1	i	-4.1	i	i	1.13	i	.	.	.
CC[C@@]1(C(=O)OC)N[C@H](CN(C)C(=O)COc2ccccc2)[C@@H]2C(=O)N(Cc3ccccc3)C(=O)[C@@H]21	i	.	.	.	.	.	.	.	.
Cc1ccc(-c2[nH]c3ccccc3c2SCCNC(=O)c2cc3ccccc3oc2=O)cc1	i	-12.4	i	6*	0.29	i	i	i	i
CCOC(=O)Cn1c(S(=O)(=O)Cc2ccc(F)cc2)nc(-c2ccccc2)c1-c1ccccc1	i	-7.1	i	i	-1.05	-9.07*	33.5%*	i	39.0%*
